# Laboratory results as given in PubChem BioAssay AID504382 (The Scripps Research Institute Molecular Screening Center, 2011).
# About 460 (18%) of roughly 2,500 compounds were called active. Not all results are given here. Values without a mark were called inactive.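 The calls were made as follows: active = mean activation above a cutoff of low control average plus 3 SD from the earlier screen (cut at about 12% in these data); inactive = the rest.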
# Assay: compound fluorescence interference without thin filaments, confirmation, artefact control for cardiac RTF calcium sensitizer project, biochemical (AID 504382)
# Conditions: IANBD fluorescence interference counterscreen, buffer, EC20 Ca2+; at 7.2 µM; hits give high values; scaled: EC20 calcium 0, EC100 calcium 100
# Summary of the method: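 Medium: MOPS buffer, 190 mM, with KCl, MgCl2, EGTA, NTA, DTT, pH 7.20; Dosing: one dose of 7.2 µM, 0.7% DMSO; Probe or stimulus: calcium at EC20 level, 0.472 mM final; Incubation: 15 min, 25 °C; Evaluation: compound fluorescence interference relative to control well signal range; Signal: fluorescence, 480/540 nm.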
row,Compound,fluorescence artifact activation
1,CCN(CC)c1ccc2cc(C(=O)Nc3ccccn3)c(=O)oc2c1,-0.06%
2,Cc1ccnc2nc(C(=O)OCC(=O)NCCc3ccccc3)nn12,7.51%
3,CCOCCCNS(=O)(=O)c1ccc(NC(=O)c2ccc(OC)c([N+](=O)[O-])c2)cc1,0.52%
4,Oc1[nH]c2ccccc2c1N=Nc1ccccc1Cl,0.13%
5,CN(C)c1ccc(/C=C2\N=C(C(C)(C)C)OC2=O)cc1,0.15%
6,CCNC(=O)/C(C#N)=C/c1c(N2CCN(Cc3ccc4c(c3)OCO4)CC2)nc2c(C)cccn2c1=O,0.06%
7,COc1ccc(NC(=O)CS(=O)(=O)c2cccc(Cl)c2)cc1,0.13%
8,Cc1ccc(NC2OC(C(O)CO)C(O)C2O)cc1[N+](=O)[O-] (stereo not drawn),5.79%
9,COc1ccc(Br)cc1S(=O)(=O)Nc1ncccc1C,24.7% (active)
10,CCN1/C(=C2\SC(=S)N(Cc3ccccc3)C2=O)Sc2ccccc21,0.08%
11,O=C1NC(c2cccc([N+](=O)[O-])c2)Oc2ccccc21 (stereo not drawn),-0.04%
12,CCOC(=O)C1CCCN(C2=NC(=O)/C(=C/c3ccc(O)c(OC)c3)S2)C1 (stereo not drawn),0.04%
13,Cc1onc(-c2ccccc2)c1C(=O)Nc1nc(-c2cc(F)ccc2F)cs1,0.13%
14,Cc1cc2nc3c(=O)n(C4CCCCC4)c(=O)[nH]c3nc2cc1N,9.65%
15,COc1ccc(/C=C2\SC(=O)N(CCC(=O)N3CCN(C)CC3)C2=O)cc1,-0.03%
16,Cc1onc(-c2ccccc2Cl)c1C(=O)N(Cc1ccc(N(C)C)cc1)C(C)C,2.44%
17,COc1ccc(N2C(=O)C3C(C2=O)C(C(=O)c2ccc(Cl)cc2)N2CCCC32)cc1 (stereo not drawn),2.56%
18,CC(=NNC(=O)c1ccncc1)c1ccc2ccccc2c1O,0.08%
19,CC[n+]1ccc(/C=C/c2c[nH]c3ccccc23)cc1,59.8% (active)
20,COc1ccccc1C(=O)Nc1ccc(OC(C)C(=O)N2CCOCC2)cc1 (stereo not drawn),822% (active)
21,Cn1cc(/C=C2\SC(=S)N(NC(=O)c3ccccc3)C2=O)c2ccccc21,2.64%
22,FC(F)(F)c1cccc(-c2nc(COc3ccc(Cl)cc3Cl)no2)c1,2280% (active)

row,Compound,fluorescence artifact activation
1,Nc1ccc2c3c(cccc13)C(=O)N(c1ccccc1)C2=O,0.18%
2,O=C(NCc1ccc(F)cc1)c1cccc2c1C(=O)c1ccc(N3CCC(Cc4ccccc4)CC3)cc1S2(=O)=O,0.01%
3,O=C(NCc1ccco1)C1Cc2ccccc2CN1C(=O)c1ccco1 (stereo not drawn),1040% (active)
4,O=c1[nH]c(-[n+]2ccccc2)c(/C=N/NC([S-])=Nc2ccccc2)s1,0.03%
5,COC1C/C(=N\O)C2OC(c3ccccc3)OCC2O1 (stereo not drawn),0.43%
6,CCOc1ccc(N=C2NC(=O)S/C2=C\c2ccc(N(C)C)cc2)cc1,1920% (active)
7,COc1ccc(NC(=O)C(c2ccc(C)cc2)N(C)C(=O)Cc2cccs2)cc1 (stereo not drawn),0.03%
8,CN1CC=C2C(C#N)=C(N)C(C#N)(C#N)C(Cc3ccccc3)C2C1 (stereo not drawn),0.22%
9,Cc1cccc(NC(=O)c2ccc(C(=O)c3ccccc3)cc2)n1,1.13%
10,COc1ccc(S(=O)(=O)N2CCC(C(=O)NC(C)CCc3ccccc3)CC2)cc1 (stereo not drawn),-0.01%
11,COc1cccc2c1OC1(C)CC2NC(=O)N1Cc1ccccc1 (stereo not drawn),1.11%
12,Cc1ccccc1-n1c(SCc2c(C)noc2C)nnc1-c1cccnc1,0.05%
13,COC(=O)C1=NN(C(=O)c2ccc(Br)cc2)C(O)(C(C)(C)C)C1 (stereo not drawn),1.09%
14,CCOC(=O)c1cnc2ccccc2c1Nc1ccc(C(=O)O)cc1,50% (active)
15,CCOC(=O)c1sc(N)c(C#N)c1COC(=O)CNC(=O)c1cc(OC)c(OC)c(OC)c1,3.51%
16,Cc1nc2oc(C(=O)c3ccccc3)c(N)c2c2c1COC(C)(C)C2,233% (active)
17,CC(=O)N1CCN(S(=O)(=O)c2cccc(C(=O)NNC(=O)c3ccc(Br)cc3)c2)CC1,0.4%
18,CCN(CC)C(=O)C(=O)c1c(-c2ccccc2)[nH]c2ccccc12,6.52%
19,O=C(c1ccc(Cl)cc1)n1cnc2ccccc21,0.21%
20,CC(C)(C)c1ccc(C(=O)Nc2cccc3ncccc23)cc1,0.15%
21,Cc1c(C)[n+](=O)c(-c2ccc(Br)cc2)c(C)n1[O-],412% (active)
22,COc1ccc(CN2CNc3c(c(=O)n(C)c(=O)n3C)C2)cc1,6.35%

row,Compound,fluorescence artifact activation
1,COc1ccc(C(=O)c2sc3nc(-c4ccccc4)ccc3c2N)cc1,21.8% (active)
2,N#Cc1cc(C(=O)c2cc(F)ccc2O)cn(-c2nccs2)c1=O,0.01%
3,O=c1cc(-c2ccccc2)oc2ccc(Br)cc12,0.06%
4,O=C(Cc1ccc(NC(=O)C2CCCN(C(=O)C3CCCCC3)C2)cc1)Nc1cccc(C(=O)N2CCCC2)c1 (stereo not drawn),0.41%
5,CCN1/C(=C/C=C/c2oc3ccc(-c4ccccc4)cc3[n+]2CC)Oc2ccc(-c3ccccc3)cc21,-0.02%
6,CCOC(=O)c1[nH]cnc1C(=O)Nc1ccccn1,0.74%
7,COc1ccc(/C=C2\Oc3cc(OCC(N)=O)ccc3C2=O)cc1OC,0.06%
8,CC(C)(C)NC(=O)[C@@H]1CN(Cc2cccnc2)CCN1C[C@@H](O)C[C@@H](Cc1ccccc1)C(=O)N[C@H]1c2ccccc2C[C@H]1O,54.1% (active)
9,COC(=O)C(=N/Nc1ccccc1C(=O)OC)/C(C)=N/O,6.02%
10,COCCCN1C(=O)/C(=C/c2ccc(CNS(=O)(=O)c3ccccc3)o2)C(C(=O)OC)=C1C,0.04%
11,COc1ccc(C(=O)Nc2cc(C(C)=O)c(/C=C/N(C)C)oc2=O)cc1,9.8%
12,CCOC(=O)C1=C(C)N=c2s/c(=C/c3ccc(OCC(=O)O)cc3)c(=O)n2C1c1ccc(SC)cc1 (stereo not drawn),0.15%
13,O=C(C1=NN(c2ccccc2)C2C(=O)N(c3ccccc3Cl)C(=O)C12)c1ccccc1 (stereo not drawn),1.06%
14,O=c1c(/C=C(\O)c2ccc(F)cc2)nc2ccccc2n1-c1ccccc1,0.04%
15,COCCN(C(=S)Nc1cccc(OC)c1)C1CCN(C(C)=O)CC1,0.16%
16,O=c1[nH]c2ccccc2nc1/C=C/c1ccccc1,119% (active)
17,CCN=C(NC#N)SCc1c(F)cccc1Cl,0.17%
18,CC(=O)NN1C(=O)/C(=C\c2ccc(O)cc2)SC1=S,0.69%
19,CCOC(=O)C1CCCN(C2=NC(=O)/C(=C/c3ccc(N(C)C)cc3)S2)C1 (stereo not drawn),0.84%
20,Cn1c(/C(C#N)=C/c2ccc(-c3ccc(S(N)(=O)=O)cc3)o2)nc2ccccc21,0.08%
21,COC(=O)c1ccccc1-c1c2ccc(=N)cc-2oc2cc(N)ccc12,0.05%
22,CN(N=Nc1ccc([N+](=O)[O-])cc1)c1ccccc1,7.25%

row,Compound,fluorescence artifact activation
1,Nc1nnnn1/N=C/c1cc(Cl)cc(Cl)c1O,0.11%
2,O=C(Nc1ccccc1OC(=O)c1ccccc1)c1ccccc1,45% (active)
3,CC(=O)N1CCc2c(sc(NC(=O)C3CCCN3S(=O)(=O)c3cccs3)c2C(N)=O)C1 (stereo not drawn),9.49%
4,COc1ccc(-n2nc3c(N4CCC(C(=O)NCc5ccco5)CC4)nnc(C)c3c2C)cc1,0.15%
5,CCC(=O)N1CCC2(CC1)Oc1ccc(Cl)cc1C(=O)C21CC(c2cccnc2)=NO1 (stereo not drawn),5.01%
6,CCc1ccc(C(=O)Nc2cccnc2Oc2ccc(Cl)cc2)cc1,3.19%
7,O=C(NCc1ccco1)c1cccc2c1C(=O)c1ccc(N3CCC(Cc4ccccc4)CC3)cc1S2(=O)=O,24.3% (active)
8,O=C(NCC(=O)N(Cc1cccs1)C(C(=O)NC1CCCCC1)c1ccncc1)c1ccco1 (stereo not drawn),0.04%
9,COc1ccc2[nH]c3c(c2c1)CCNC3c1ccc([N+](=O)[O-])o1 (stereo not drawn),-0.02%
10,CN1C(=O)/C(=C\C=C2/CCCN2C)N(C)C1=S,56.9% (active)
11,Cc1cc2cc(C=C(C#N)C#N)c(Cl)nc2cc1C,-0.03%
12,CC(/C=C/c1ccc(N(C)C)cc1)=N/N=C1/NC(=O)CC(C(=O)Nc2ccc(Cl)cc2)S1 (stereo not drawn),0.15%
13,CCN(C(=O)CSc1nnc(COc2ccccc2F)n1N)c1c(N)n(Cc2ccccc2)c(=O)[nH]c1=O,382% (active)
14,CCOC(=O)/C(C#N)=C/c1ccc(N2CCN(Cc3ccccc3)CC2)cc1,82.2% (active)
15,NS(=O)(=O)c1ccc(N2N=C(c3ccccc3)CC2c2ccccc2)cc1 (stereo not drawn),15.1% (active)
16,O=C(O)C1=C[C@H](c2ccccc2)C[C@H](OCc2ccc(CO)cc2)O1,0.07%
17,CCOc1ccc(N(C(=O)CNC(=O)c2ccco2)C(C(=O)NC2CCCC2)c2ccncc2)cc1 (stereo not drawn),0.08%
18,COc1cccc(CC(NC(C)=O)C(=O)NC2CCN(c3nc(C)cc(C)c3C#N)CC2)c1OC (stereo not drawn),6.12%
19,CCN1C(=S)SC(=O)C1=C1C=C(C)N(Cc2ccco2)C(C)=C1,0.18%
20,CC(=O)Nc1sc(/C(C#N)=C\c2cccc(Cl)c2)nc1-c1ccc(C)cc1,16.5% (active)
21,O=C(c1ccccc1C(=O)N1CCN(c2ccccc2)CC1)N1CCN(c2ccccc2)CC1,-0.08%
22,CC(CC(=O)N1CCc2ccccc21)n1cccn1 (stereo not drawn),0.19%
